Screens (PubChem)
Compounds with a hit are over-represented: about 2% of the library has one in this group of screens.
VIM-2 inhibitor: VIM-2 metallo-beta-lactamase inhibitors, primary screen, biochemical, epi-absorbance readout, Pseudomonas aeruginosa enzyme; purified VIM-2, nitrocefin hydrolysis, epi-absorbance fluorescence; 290,000 tested, 0.89% active; AID 1527, 2009; inhibition, % at 5.6 µM;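 active = inhibition above the mean of all tested compounds plus 3 SD, cutoff set per screening run, cut at about 7.5% in these data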;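 also: red hydrolysis product quenches plate fluorescence so inhibitors raise well fluorescence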
PLCb3 inh: human PLC-beta3 inhibitors, primary screen, biochemical, fluorescence. Purified PLC-beta3, fluorogenic substrate. inhibition, % at 12.2 µM. AID 720704, 2013. 370,000 tested, 0.18% active. 1-phosphatidylinositol 4,5-bisphosphate phosphodiesterase beta-3 (Homo sapiens), Q01970
PvdQ acylase: P. aeruginosa PvdQ acylase inhibitors, primary screen, biochemical, fluorescence, plate reader and imaging, single point; PvdQ acylase [Pseudomonas aeruginosa LESB58]; purified PvdQ acylase; inhibition, % at 10 µM; 340,000 tested, 0.063% active; AID 488965, 2010; in the data active = inhibition above about 30%, passing the limit was not always enough
IMP-1 inhibitor: IMP-1 metallo-beta-lactamase inhibitors, primary screen, biochemical, epi-absorbance readout, Pseudomonas aeruginosa enzyme; inhibition, % at 5.6 µM; purified IMP-1, nitrocefin hydrolysis, epi-absorbance fluorescence; AID 1556, 2009; 290,000 tested, 0.45% active;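 active = inhibition above the mean plus 3 SD of all compounds in the same screening run, cut at about 4.5% in these data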
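System: Purified IMP-1 | Read-out basis: Percent enzyme inhibition | Controls: IMP-1 with DMSO as 0%, enzyme-free DMSO as 100% | Replicates: One well per compound | Doses: 5.6 µM nominal single concentration | Detection: Epi-absorbance fluorescence, 480 nm excitation, 530 nm emission | Incubation: 25 °C, 15 min preincubation, 25 min reaction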
PLC-gamma1 inh: PLC-gamma1 enzyme inhibitors, primary screen, biochemical, fluorescence, purified enzyme; fluorogenic substrate; 370,000 tested, 0.84% active; inhibition, % at 12.2 µM; AID 720700, 2013; in the data active = inhibition above about 9.5%
Target sequence (P19174 whole entry, looked up): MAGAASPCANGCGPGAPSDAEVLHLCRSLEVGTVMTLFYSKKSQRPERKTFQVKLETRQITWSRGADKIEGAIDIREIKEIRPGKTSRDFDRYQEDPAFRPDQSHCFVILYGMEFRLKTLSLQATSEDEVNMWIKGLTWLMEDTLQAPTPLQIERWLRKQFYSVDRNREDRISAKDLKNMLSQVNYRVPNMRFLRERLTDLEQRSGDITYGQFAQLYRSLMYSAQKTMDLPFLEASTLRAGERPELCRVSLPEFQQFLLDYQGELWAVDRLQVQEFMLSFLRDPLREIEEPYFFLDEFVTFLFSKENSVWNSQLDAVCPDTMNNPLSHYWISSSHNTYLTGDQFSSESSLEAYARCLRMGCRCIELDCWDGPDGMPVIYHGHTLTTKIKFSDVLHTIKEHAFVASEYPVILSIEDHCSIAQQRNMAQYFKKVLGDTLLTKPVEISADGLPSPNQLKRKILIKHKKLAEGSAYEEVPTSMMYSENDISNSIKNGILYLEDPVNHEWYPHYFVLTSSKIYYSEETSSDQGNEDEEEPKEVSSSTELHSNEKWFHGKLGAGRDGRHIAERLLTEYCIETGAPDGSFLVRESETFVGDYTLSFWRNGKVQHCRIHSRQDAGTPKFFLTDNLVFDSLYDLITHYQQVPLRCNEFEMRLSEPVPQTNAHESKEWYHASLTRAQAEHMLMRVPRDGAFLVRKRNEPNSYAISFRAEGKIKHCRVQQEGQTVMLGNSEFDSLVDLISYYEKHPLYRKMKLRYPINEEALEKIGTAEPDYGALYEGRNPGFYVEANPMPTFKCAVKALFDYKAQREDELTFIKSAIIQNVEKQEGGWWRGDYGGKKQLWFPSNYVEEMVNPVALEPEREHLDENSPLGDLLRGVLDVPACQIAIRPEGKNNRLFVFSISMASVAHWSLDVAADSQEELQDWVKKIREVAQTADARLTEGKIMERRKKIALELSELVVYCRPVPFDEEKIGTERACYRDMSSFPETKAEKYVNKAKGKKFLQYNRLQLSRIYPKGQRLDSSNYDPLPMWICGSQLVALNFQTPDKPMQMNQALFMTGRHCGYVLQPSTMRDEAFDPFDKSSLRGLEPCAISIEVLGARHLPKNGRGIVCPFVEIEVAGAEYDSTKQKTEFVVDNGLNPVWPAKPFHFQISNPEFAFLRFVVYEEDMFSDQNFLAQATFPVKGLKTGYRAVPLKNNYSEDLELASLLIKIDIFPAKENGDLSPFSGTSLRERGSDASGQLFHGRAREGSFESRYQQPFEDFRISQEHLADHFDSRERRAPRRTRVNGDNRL
PLCg1 ctr: PLC-gamma1 enzyme inhibitors, counter-screen for PLC-beta3 inhibitor project, biochemical, fluorescence; purified PLC-gamma1, fluorogenic substrate; shares compounds with PLC-gamma1 inh; inhibition, % at 12.3 µM; 3,300 tested, 3.1% active; in the data active = inhibition above about 9.5%
PLCb3 confirm: PLC-beta3 inhibitor confirmation, biochemical, fluorescence, purified enzyme; shares compounds with PLC-gamma1 inh; fluorogenic substrate fluorescence; inhibition, % at 12.3 µM; 3,300 tested, 1% active
Of the large screens only hits and unclear results are named; the others gave an inactive call (follow-up assays come after a bar, where shown). Rule as the data show it, unless noted: active = inhibition above about 11%; inactive = the rest.

COC(=O)[C@@]1(OC(C)=O)CC(OC(C)=O)[C@H](OC(C)=O)[C@H](OC(C)=O)C1Br (stereo partly specified)	none (no result: VIM-2 inhibitor, PvdQ acylase, IMP-1 inhibitor)
Cc1cc(=O)oc2c(C)c(OCC(=O)NC3CC(C)(C)NC(C)(C)C3)ccc12	none
O=C(O)c1ccccc1N1C(=O)C2C3c4ccccc4C(Br)(c4ccccc43)C2C1=O (stereo unspecified)	PLC-gamma1 inh 18 | PLCg1 ctr inactive | PLCb3 confirm inactive
COc1cccc(C(=O)N2CCOCC2)c1	PLC-gamma1 inh 11 | PLCg1 ctr inactive | PLCb3 confirm inactive
CC(C)(C)C(=O)OC12CCCN(C1)/C(=C/c1ccc(C#N)cc1)C2 (stereo unspecified)	none (no result: VIM-2 inhibitor, PvdQ acylase, IMP-1 inhibitor)
CC1CCCCN1CCNC(=O)C1CC(=O)N(c2ccc(F)c(Cl)c2)C1 (stereo unspecified)	none
O=C(CCC1CCCC1)Nc1ccon1	PLC-gamma1 inh 12 | PLCg1 ctr inactive | PLCb3 confirm inactive
Cc1cc(NC(=O)CSc2cn(CC(=O)N(C(C)C)C(C)C)c3ccccc23)no1	PLC-gamma1 inh 12 | PLCg1 ctr inactive | PLCb3 confirm inactive
O=C(NC1CCCC1)c1cc2c(=O)n3ccccc3nc2s1	none (no result: VIM-2 inhibitor, IMP-1 inhibitor)
COc1ccc(N/N=C(\C#N)C(=N)SCc2ccccc2)cc1	PLC-gamma1 inh 9.6 | PLCg1 ctr inactive | PLCb3 confirm inactive
CCn1c(SCC(=O)Nc2ccccc2OC)nc2ccccc2c1=O	PLC-gamma1 inh 11 | PLCg1 ctr inactive | PLCb3 confirm inactive
O=S1(=O)CC2c3ccc(F)cc3CN2CN1Cc1ccccc1 (stereo unspecified)	none (no result: VIM-2 inhibitor, PvdQ acylase, IMP-1 inhibitor)
CCOC(=O)CC[C@@H]1CC[C@]2(CCCN(Cc3nccs3)C2)O1	none (no result: VIM-2 inhibitor, PvdQ acylase, IMP-1 inhibitor)
COC(=O)[C@]12C[C@H](CC(=O)NCc3ccc(OC)c(OC)c3)C(=O)N(Cc3cccc4ccccc34)C1=C[C@H](COCc1ccccc1)O[C@@H]2C	none (no result: VIM-2 inhibitor, PvdQ acylase, IMP-1 inhibitor)
COc1ccc(CN2CCN(C)CC2)cc1OCc1ccccc1	PLC-gamma1 inh 11 | PLCg1 ctr inactive | PLCb3 confirm inactive
Cc1c(NC(=O)C(C)OC(=O)COc2cccc3c2OC(C)(C)C3)c(=O)n(-c2ccccc2)n1C (stereo unspecified)	PLCb3 inh 11 | PLCg1 ctr inactive | PLCb3 confirm inactive
CC(C)CCNC(=O)c1cc2c(=O)n3ccccc3nc2s1	none
Cc1ccc(N(CC(=O)NC2CCC(C)CC2)S(=O)(=O)c2cccnc2)cc1 (stereo unspecified)	PLCb3 inh 12 | PLCg1 ctr inactive | PLCb3 confirm inactive
COc1ccc(CCn2c(=N)c(C(=O)NCC3CCCO3)cc3c(=O)n4ccccc4nc32)cc1 (stereo unspecified)	none
COc1ccc(-c2cc(-c3nnc(SCC(=O)NC4CCCCC4)n3N)[nH]n2)cc1	none (no result: VIM-2 inhibitor, PvdQ acylase, IMP-1 inhibitor)
CC(=O)N1CCN(c2ccc(N3CCN(Cc4ccccc4)[C@H](C)C3)c(C)c2)[C@H](C)C1	none (no result: VIM-2 inhibitor, PvdQ acylase, IMP-1 inhibitor)
Cc1ccc2nsnc2c1S(=O)(=O)N1CCN(CCc2ccccc2)CC1	PLC-gamma1 inh 14 | PLCg1 ctr inactive | PLCb3 confirm inactive
COCC(C)n1c(SCC(=O)NC(=O)NCc2ccccc2)nc2ccccc2c1=O (stereo unspecified)	PLC-gamma1 inh 10 (no result: VIM-2 inhibitor, IMP-1 inhibitor) | PLCg1 ctr inactive | PLCb3 confirm inactive
O=C(c1cccc(C(F)(F)F)c1)N1CCOC12CCN(c1ncc(C(F)(F)F)cc1Cl)CC2	PLC-gamma1 inh 11 | PLCg1 ctr inactive | PLCb3 confirm inactive
CCOC(=O)[C@@]12CN(C(=O)OC(C)(C)C)CC=C1N(Cc1ccc(OC)cc1)C(=O)[C@H]2CC(=O)NCCc1ccccc1OC	none (no result: VIM-2 inhibitor, PvdQ acylase, IMP-1 inhibitor)
Clc1ccccc1CSc1nnc(-c2ccccn2)n1Cc1ccco1	PLC-gamma1 inh 12 | PLCg1 ctr inactive | PLCb3 confirm inactive
Cc1ccc(NC(=O)C2C3CC4OC(=O)C2C4C3)cc1Cl (stereo unspecified)	PLC-gamma1 inh 9.6 | PLCg1 ctr inactive | PLCb3 confirm inactive
CCOc1ncccc1C(=O)OCC(=O)c1c(N)n(C)c(=O)n(C)c1=O	PLCb3 inh 11 | PLCg1 ctr inactive | PLCb3 confirm inactive
Cc1ccc(-c2cc(-c3nnc(SCC(=O)N4c5ccccc5Sc5ccc(Cl)cc54)n3N)[nH]n2)cc1	none (no result: VIM-2 inhibitor, PvdQ acylase, IMP-1 inhibitor)
CCCN1CNc2c(c(=O)[nH]c(=S)n2CCc2c(Cl)cccc2Cl)C1	none (no result: VIM-2 inhibitor, PvdQ acylase, IMP-1 inhibitor)
C#CCn1c(S(=O)(=O)Cc2ccc(C)cc2)nc(-c2ccccc2)c1-c1ccccc1	PLC-gamma1 inh 10 | PLCg1 ctr inactive | PLCb3 confirm inactive
COc1ccc(OC)c(NC(=O)COc2coc(CN3CCCc4ccccc43)cc2=O)c1	PLC-gamma1 inh 17 (no result: VIM-2 inhibitor, IMP-1 inhibitor) | PLCg1 ctr inactive | PLCb3 confirm inactive
COc1cccc(NC(=O)C(Sc2nnc(-c3ccncc3)n2-c2ccc(Cl)cc2)c2ccccc2)c1 (stereo unspecified)	PLC-gamma1 inh 11 | PLCg1 ctr inactive | PLCb3 confirm inactive
COc1ccc(OC)c(S(=O)(=O)NCC2CCN(C(=O)C(=O)c3cc4ccccc4o3)CC2)c1	none (no result: VIM-2 inhibitor, PvdQ acylase, IMP-1 inhibitor)
O=C(N/N=C/c1ccc(OC(=O)c2cccs2)cc1)c1ccc(F)cc1	PLCb3 inh 11, PLC-gamma1 inh 10 | PLCg1 ctr inactive | PLCb3 confirm inactive
NS(=O)(=O)c1ccc(N/N=C/c2ccc[nH]2)c([N+](=O)[O-])c1	PLC-gamma1 inh 12 | PLCg1 ctr inactive | PLCb3 confirm inactive
CC1CCc2cc(F)ccc2N1C(=O)CSc1nnc2c3ccccc3n(C)c2n1 (stereo unspecified)	PLC-gamma1 inh 9.7 | PLCg1 ctr inactive | PLCb3 confirm inactive
CCOc1ccc(NC(=O)C2CCCN2S(=O)(=O)c2ccc(OCC)cc2)cc1 (stereo unspecified)	PLC-gamma1 inh 12 | PLCg1 ctr inactive | PLCb3 confirm inactive
O=C(O)c1ccccc1NS(=O)(=O)c1ccc(N/N=C/c2cccc(O)c2O)c([N+](=O)[O-])c1	PLC-gamma1 inh 9.6 (no result: VIM-2 inhibitor, IMP-1 inhibitor) | PLCg1 ctr inactive | PLCb3 confirm inactive
COc1ccc(S(=O)(=O)N2CCCC2C(=O)Nc2ccc(C)cc2)cc1 (stereo unspecified)	none
COC(=O)CSc1nc2ccccc2n1CC(=O)N(C(C)C)C(C)C	PLCb3 inh 13 | PLCg1 ctr inactive | PLCb3 confirm inactive
CS(=O)(=O)N1CCN(c2ccc(NC(=O)C(c3ccccc3)c3ccccc3)cc2)CC1	PLC-gamma1 inh 9.6 | PLCg1 ctr inactive | PLCb3 confirm inactive
CCNC(=O)N(C)[C@H]1C[C@H]2c3[nH]c4cccc(-c5ccc6c(c5)OCO6)c4c3CCN2C[C@H]1[C@H](C)O	none (no result: VIM-2 inhibitor, PvdQ acylase, IMP-1 inhibitor)
COc1ccc(C(c2nnnn2Cc2cccs2)N2CCN(c3ccccc3F)CC2)cc1OC (stereo unspecified)	PLCb3 inh 14, PLC-gamma1 inh 11 | PLCg1 ctr inactive | PLCb3 confirm inactive
CC(=O)c1ccc(NC(=O)CN2CCN(c3ccccc3)CC2)cc1	none
